According to the RNAGym collection of RNA variant scans (doi:10.1126/science.aae0568):
Variants at the floor of the assay were thinned out.

B1: tRNA (parent)
chain: GUUCCGUUGGCGUAAUGGUAACGCGUCUCCCUCCUAAGGAGAAGACUGCGGGUUCGAGUCCCGUACGGAACG

Variants of: B1
Experiment: yeast fitness relative to wild type (ratio to wild type); higher = fitter; tRNA-Arg(CCU), competitive growth, 37 C, YPD
Summary of the method: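 The tRNA-Arg(CCU) gene variants were made by chemical synthesis with a 3% per-site mutation rate at 69 sites and inserted at the native genomic locus of Saccharomyces cerevisiae. After pooling, the strains were competed in YPD at 37°C for 24 hours in six parallel replicates. Gene amplicons from the start population and each end population were read by 100-nucleotide paired-end sequencing, and Darwinian fitness relative to wild type was taken from genotype frequency changes. Genotypes needed ≥ 100 starting reads, and estimates < 0.5 were set to 0.5.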

Point of comparison: GUUCCGUUGGCGUAAUGGUAACGCGUCUCCUUCCUAAGCAGAAGACUGCGGGUUCGAAUCCCGUACGGAACG [C31U G39C G58A], yeast fitness 0.552. Against it:
- GUUCCGUUGACGUAAUGGUAAGGCGUCUCCCUCCUAGAGAGAAGACUGCGGGUUCGAGUCCCGUACGGAACG [G10A C22G A37G G38A] — lower, ≤ 0.5
- GUUCCGUUGGCGUGAUGGUAACGCGUCUCCCUCCUAAGGAGAAGACUGCGGGUUCGGGUCCCGUACGCAACG [A14G A57G G68C] — higher, 0.616
- GUUCCGUUGGCGUAAUGGUAACGCGUCUACCUCCUAAGGAGAAGACUGCGGGUUCGAAUCGCGUACGGAUCG [C29A G58A C61G A70U] — higher, 0.642
- GUUCAGUUGGCGUGAUGGUAACGCGACUCCCUCCUAUGGAAAAGACUGCGGGUUCGAGUCCUGUACGGAACG [C5A A14G U26A A37U G41A C62U] — lower, ≤ 0.5
- GUUCAGUUGGCGUAAUGGUAAUGCGUCUCCCUCCUAAGGAGAAGACUGUCGGUUCGAGUCCCGUACGGAACG [C5A C22U C49U G50C] — lower, ≤ 0.5
- GUUCCGUUGGCGUAAUGGUAACGCGUCUCCCUCCUAAGGAGAAGAUUGGGCGUUCGAGUCCCGUAGGGAACG [C46U C49G G51C C66G] — lower, ≤ 0.5
- GUUCCGUUGGCGUAAUGGUAACGCGUCUCCCACCUAAGGAGAAGAUUGCGGGUUCGAGUCCCCUACGGAACG [U32A C46U G63C] — lower, ≤ 0.5
- GUUCCGUCGGUGUAACGGUAACGCGUCUCCCUCCUAAGGAGAAGAUUGAGGGUUCGAGUCCCGUACGGAACG [U8C C11U U16C C46U C49A] — higher, 0.573
- GUUCCGUUGGCGUAAUGGUAACGCGUCUCCCUCCUAAGGACAAGACUGCGGGUUUGAGUCCCGUACGGAACG [G41C C55U] — higher, 0.787
- GUUCCGUCGGCGAAAUGGUAAAGCGUCUCCCUCCUAAGGAGUAGACUGCGGGUUCGAGUCCCGUACGGAACG [U8C U13A C22A A42U] — lower, ≤ 0.5
- GUUCGGUUGGCGUAAUGGUUACGCGUCUCCCUCCUAAGGAGAAGACUGCGGGUUCGAGUCCGGUACGGAACG [C5G A20U C62G] — lower, ≤ 0.5
- GUUCCGUUGGCGUAAUGGUAACGCGUCUCCGUCCUAAGGAGAAGACUGCGGGUUCGAGUCGGGUACGGAACG [C31G C61G C62G] — lower, 0.514
- GUUCCGUUGGCGUAAUGGUAUCGCGUCUCCCUGCUAAGGAGAAGACUGCGGGUUUGAGUCCCGUACGGAACG [A21U C33G C55U] — lower, ≤ 0.5
- GUUGCGUUGGCGUAAUGGUAACGCGUCUCCCGUCUAUGGAGAAGACUGCGGGUUCGAGUCCCGUGCGGAACG [C4G U32G C33U A37U A65G] — lower, ≤ 0.5
- GUUCCGUUGGCGUAAUGGUAACGCGUCUCCCUGCUAAGGAGAAGACUACGGGUUCGAGUCCCGUACGGAACG [C33G G48A] — higher, 0.629
- GUUCCGUUGGCGUAAUGGUAACGCGUCGCCCACCUAACGAGAAGACUGCGGGUUCGAGUCCCGUCCCGAACG [U28G U32A G38C A65C G67C] — lower, ≤ 0.5
- GUUCCGUUGGCGUAAUGGUAACGCGUUUCCCUCCUAAGGAGAAGCCUGCGGGUUCGAGUCCCGUACAGAACG [C27U A45C G67A] — higher, 0.666
- GUUCCGUUGGCGUAAUGGUAACGCGUCUCCCUCCUAUGGAGAAGACUGCGGGUUCGCGUCCCGUACGGAACG [A37U A57C] — higher, 0.578
- GUUCCGUUGGCGUAAUGGUAACGCGUCUCCAUCCUAAGGAGGAGACUGCGGGUUCGAGUCCCGUACAGUACG [C31A A42G G67A A69U] — higher, 0.625
- GUUCCGUUGGCGUCAUGGUAACGCGUCUCCCUCCUAAGGAGAAGACUGCGGGUACGAGCCGCGUACGGAACG [A14C U54A U59C C61G] — lower, ≤ 0.5
- GUUUCGUUGGCGUAAUGGUAACGCGUCUCCCUCCUAGGGACAAGACUGCGGGUUGGAGUCCCGUACGGAACG [C4U A37G G41C C55G] — lower, 0.537
- GUUCCGUCGGCGUAAUGGUAAUGCGUCUCCCUCCUAAGGAGAAGACUGCGGGUUCGACUCCCGUACGGAACG [U8C C22U G58C] — lower, ≤ 0.5
- GAUCCGUUGGCGUAAUGGGAACGCGUCUGCCUCCUAAGGAGAAGACUGCGGGUUCGAGUCCCGUACGGAACG [U2A U19G C29G] — lower, ≤ 0.5
- GUUCCGUUGGCGUAAUGGUAACGUGUCUCCCUCCUAAGGAGAAGACUGCGCGUUCGAGUCCCGUACGGAACG [C24U G51C] — higher, 0.624
- GUUCCGUUGGCGUAAUGGUAACGUGUCUCCCUCCUAAGGAGAAGACUGCGGGUUGGAGUCCCCUACGGAACG [C24U C55G G63C] — lower, 0.528
- GUUCCGUUGGCGUAAUGGUAACGCGUCUCCCUCCCAAGGAGAAGACUGCGGGUUCGAGUGCCGUACGGAACG [U35C C60G] — higher, 0.602
- GUUCCGUUGGCGUAAUGGUAACGCGUCUCCCUCCUAAGGAGUAGUCUGCGGGUUCGAGUUCCGUCCGGAACG [A42U A45U C60U A65C] — lower, ≤ 0.5
- GUUCCGAUGGCGUAAUGGUCACGCGUCUCCCUCCUAAGGAGAAGACUGCGGGUUCGAGUCCCGUACGGCACG [U7A A20C A69C] — higher, 0.609
- GUUCCGUUGGCGUAAUGGUAAGGCGUCUCCCUCAUAAGGAGAAGACUGCGGGUUCGAGUCCCGUAAGGAACG [C22G C34A C66A] — higher, 0.703
- GUUCCGUUGGCGUAAUGGUAACGCGUCUCCCUCCUAACGAGAAGACUGCGGGUUCGAGUCCCGUACUGAACG [G38C G67U] — lower, 0.549
- GUUUCGUUGGCGUAAUGGUAAGGCGUCCCCCUCCUAAGGAGAAGACUGCGGGUUCGAGCCCCGUACGGAACG [C4U C22G U28C U59C] — lower, ≤ 0.5
- GUUCCGUUGGCGUAAUGGUACCGCGUCUUCCUCCUAAGGAGAAGACUGCGGGUUCGCGUCCCGUACGGAACG [A21C C29U A57C] — higher, 0.558
- GUUCCGUUGGCGUUAUGGUAACGCGUCUUCCUCCUAAGGAGAAGACUGCGGGUUCGAGUCCCGUACGGAACG [A14U C29U] — higher, 0.64
- GUUCCGUUGGCCUAAUAGUAACGCGUCUCCCUCCUAAGGAGAAGACUGCGGGUUCGAGUCCCGUACGGAACG [G12C G17A] — higher, 0.673
- GUUACGUUGGAGCAAUGGUAACGCGUCUCCCUCCUAAGGAGAAGACUGCGGGUUCGAGUCCCGUACGGAACG [C4A C11A U13C] — higher, 0.605
- GUUCCGUUGGCGUAAUGGUAACGCGUCUCCCUGGUAAGGAGAAGAGUGCGGGUUCGAGUCCCGUACGGAACG [C33G C34G C46G] — lower, ≤ 0.5
- GUUCCGUUGCCGUAAUGGUAACGCGUCUCCCUCCUCAGGAGAAGACUGCGGGUUCGAGUCCCGUACGGAACG [G10C A36C] — higher, 0.712
